Reference: ChEMBL document CHEMBL1136859, “Synthesis and antimicrobial evaluation of some new substituted purine derivatives” (2009)
In brackets after ≈: the same amount, converted by molar mass.

How the values were obtained:
Format in all cases: functional
[1] = tested on: Staphylococcus aureus; experiment: Antibacterial activity against Staphylococcus aureus ATCC 25923 after 18 to 24 hrs by tube dilution method
Outline: (§1)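 Two-fold broth tube dilution in Mueller–Hinton broth. Strains kept on Mueller–Hinton agar for 24 h at 37 °C. Colonies suspended in sterile water and adjusted to 0.5 McFarland, giving a final inoculum of about 10⁵ CFU/mL. Compounds dissolved in 12.5% DMSO at 200 µg/mL and serially diluted to 0.19 µg/mL. Incubated 18–24 h at 37 °C. MIC taken as the last tube with no growth.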

[2] = tested on: Staphylococcus aureus; experiment: Antibacterial activity against methicillin-resistant Staphylococcus aureus […] after 18 to 24 hrs by tube dilution method; outline: as §1
[3] = tested on: Staphylococcus aureus; experiment: Antibacterial activity against methicillin-resistant Staphylococcus aureus isolate after 18 to 24 hrs by tube dilution method; outline: as §1
[4] = tested on: Escherichia coli; experiment: Antibacterial activity against Escherichia coli 25922 after 18 to 24 hrs by tube dilution method; details: ATCC25922
Outline: (§2)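 Tube dilution broth MIC in Mueller–Hinton broth. Strains were maintained on Mueller–Hinton agar for 24 h at 37 °C. Colonies were suspended in sterile water, adjusted to 0.5 McFarland, and added to give about 10⁵ CFU/mL final. Compounds were dissolved in 12.5% DMSO and serially diluted two-fold. Tubes were incubated 18–24 h at 37 °C. MIC was taken as the last tube with no growth.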

[5] = tested on: Bacillus subtilis; experiment: Antibacterial activity against Bacillus subtilis 6633 after 18 to 24 hrs by tube dilution method; outline: as §2
[6] = tested on: Candida albicans; experiment: microbe, parasite or virus in culture

SMILES | MIC [1] [µg/mL] | MIC [2] [µg/mL] | MIC [3] [µg/mL] | MIC [4] [µg/mL] | MIC [5] [µg/mL] | MIC [6] [µg/mL]
Nc1ncnc2c1ncn2C1CCCC1 | 50 (≈ 246 µM) | 50 (≈ 246 µM) | 50 (≈ 246 µM) | 50 (≈ 246 µM) | 25 (≈ 123 µM) | 12.5 (≈ 61.5 µM)
Fc1ccc(CNc2ncnc3c2ncn3C2CCCC2)c(F)c1 | 50 (≈ 152 µM) | 50 (≈ 152 µM) | 50 (≈ 152 µM) | 50 (≈ 152 µM) | 50 (≈ 152 µM) | 25 (≈ 75.9 µM)
c1ccc(NCCNc2ncnc3[nH]cnc23)cc1 | 50 (≈ 197 µM) | 50 (≈ 197 µM) | 50 (≈ 197 µM) | 25 (≈ 98.3 µM) | 50 (≈ 197 µM) | 3.12 (≈ 12.3 µM)
COc1ccc(CNc2ncnc3c2ncn3C2CCCC2)c(OC)c1 | 50 (≈ 141 µM) | 50 (≈ 141 µM) | 50 (≈ 141 µM) | 25 (≈ 70.7 µM) | 25 (≈ 70.7 µM) | 12.5 (≈ 35.4 µM)
Clc1ccc(CNc2ncnc3c2ncn3C2CCCC2)c(Cl)c1 | 12.5 (≈ 34.5 µM) | 25 (≈ 69 µM) | 50 (≈ 138 µM) | 50 (≈ 138 µM) | 25 (≈ 69 µM) | 6.25 (≈ 17.3 µM)
CCN(CC)CCNc1ncnc2c1ncn2Cc1ccc(F)cc1 | 50 (≈ 146 µM) | 50 (≈ 146 µM) | 50 (≈ 146 µM) | 50 (≈ 146 µM) | 25 (≈ 73 µM) | 25 (≈ 73 µM)
CCN(CC)CCNc1ncnc2c1ncn2C1CCCC1 | 50 (≈ 165 µM) | 50 (≈ 165 µM) | 50 (≈ 165 µM) | 50 (≈ 165 µM) | 25 (≈ 82.7 µM) | 50 (≈ 165 µM)
CC(C)NCCNc1ncnc2c1ncn2C1CCCC1.Cl | 25 | 50 | 50 | 50 | 25 | 25
CCNc1nc2c(N)ncnc2n1C1CCCC1 | 25 (≈ 101 µM) | 50 (≈ 203 µM) | 50 (≈ 203 µM) | 50 (≈ 203 µM) | 50 (≈ 203 µM) | 6.25 (≈ 25.4 µM)
CCn1c(NCC(C)C)nc2c(N)ncnc21 | 50 (≈ 213 µM) | 50 (≈ 213 µM) | 50 (≈ 213 µM) | 50 (≈ 213 µM) | 50 (≈ 213 µM) | 25 (≈ 107 µM)
Fc1ccc(CNc2ncnc3c2ncn3C2CCCC2)cc1 | 25 (≈ 80.3 µM) | 25 (≈ 80.3 µM) | 25 (≈ 80.3 µM) | 50 (≈ 161 µM) | 25 (≈ 80.3 µM) | 3.12 (≈ 10 µM)
COc1ccc(CNc2ncnc3c2ncn3C2CCCC2)cc1 | 25 (≈ 77.3 µM) | 50 (≈ 155 µM) | 25 (≈ 77.3 µM) | 50 (≈ 155 µM) | 50 (≈ 155 µM) | 12.5 (≈ 38.7 µM)
Clc1ccc(CNc2ncnc3c2ncn3C2CCCC2)cc1 | 12.5 (≈ 38.1 µM) | 6.25 (≈ 19.1 µM) | 6.25 (≈ 19.1 µM) | 50 (≈ 153 µM) | 25 (≈ 76.3 µM) | 12.5 (≈ 38.1 µM)
CN1CCN(Nc2ncnc3c2ncn3C2CCCC2)CC1 | 50 (≈ 166 µM) | 50 (≈ 166 µM) | 50 (≈ 166 µM) | 50 (≈ 166 µM) | 25 (≈ 82.9 µM) | 25 (≈ 82.9 µM)
C1=CC(CCNc2ncnc3c2ncn3C2CCCC2)CCC1 (configuration not stated) | 12.5 (≈ 40.1 µM) | 25 (≈ 80.3 µM) | 25 (≈ 80.3 µM) | 25 (≈ 80.3 µM) | 50 (≈ 161 µM) | 12.5 (≈ 40.1 µM)
CCn1c(NC2CCCC2)nc2c(N)ncnc21 | 50 (≈ 203 µM) | 50 (≈ 203 µM) | 50 (≈ 203 µM) | 50 (≈ 203 µM) | 25 (≈ 101 µM) | 12.5 (≈ 50.7 µM)
CN1CCN(Nc2ncnc3[nH]cnc23)CC1 | 50 (≈ 214 µM) | 50 (≈ 214 µM) | 50 (≈ 214 µM) | 25 (≈ 107 µM) | 25 (≈ 107 µM) | 12.5 (≈ 53.6 µM)
CC1CCN(c2ncnc3c2ncn3C2CCCC2)CC1 | 50 (≈ 175 µM) | 50 (≈ 175 µM) | 50 (≈ 175 µM) | 50 (≈ 175 µM) | 50 (≈ 175 µM) | 12.5 (≈ 43.8 µM)
C1=CC(CCNc2ncnc3[nH]cnc23)CCC1 (configuration not stated) | 50 (≈ 205 µM) | 50 (≈ 205 µM) | 50 (≈ 205 µM) | 25 (≈ 103 µM) | 25 (≈ 103 µM) | 6.25 (≈ 25.7 µM)
c1ccc(NCCNc2ncnc3c2ncn3C2CCCC2)cc1 | 50 (≈ 155 µM) | 50 (≈ 155 µM) | 50 (≈ 155 µM) | 50 (≈ 155 µM) | 25 (≈ 77.5 µM) | 12.5 (≈ 38.8 µM)
CC1CCN(c2ncnc3[nH]cnc23)CC1 | 25 (≈ 115 µM) | 50 (≈ 230 µM) | 50 (≈ 230 µM) | 50 (≈ 230 µM) | 25 (≈ 115 µM) | 25 (≈ 115 µM)
CC(C)NCCNc1ncnc2c1ncn2Cc1ccc(F)cc1 | 50 (≈ 152 µM) | 50 (≈ 152 µM) | 50 (≈ 152 µM) | 50 (≈ 152 µM) | 50 (≈ 152 µM) | 25 (≈ 76.1 µM)
CC1(C)S[C@@H]2[C@H](NC(=O)[C@H](N)c3ccccc3)C(=O)N2[C@H]1C(=O)O [AMPICILLIN] | 0.78 (≈ 2.23 µM) | 50 (≈ 143 µM) | 50 (≈ 143 µM) | 50 (≈ 143 µM) | 50 (≈ 143 µM) | 
O=C(O)c1cn(C2CC2)c2cc(N3CCNCC3)c(F)cc2c1=O [CIPROFLOXACIN] | 0.78 (≈ 2.35 µM) |  | 12.5 (≈ 37.7 µM) |  | 0.19 (≈ 0.573 µM) | 
Clc1ccc(COC(Cn2ccnc2)c2ccc(Cl)cc2Cl)c(Cl)c1 (configuration not stated) [MICONAZOLE] |  |  |  |  |  | 3.12 (≈ 7.5 µM)
Clc1ccc(CO/N=C(\Cn2ccnc2)c2ccc(Cl)cc2Cl)c(Cl)c1 [OXICONAZOLE] |  |  |  |  |  | 6.25 (≈ 14.6 µM)
CC1(C)S[C@@H]2[C@H](NC(=O)[C@H](N)c3ccccc3)C(=O)N2[C@H]1C(=O)OCOC(=O)[C@@H]1N2C(=O)C[C@H]2S(=O)(=O)C1(C)C [SULTAMICILLIN] | 1.56 (≈ 2.62 µM) | 25 (≈ 42 µM) | 25 (≈ 42 µM) | 25 (≈ 42 µM) | 0.78 (≈ 1.31 µM) | 
